Measured values from ChEMBL document CHEMBL1157946, “Sesquiterpene lactones as allelochemicals” (J Nat Prod, 2006).
Calls of active or inactive are those of the source. No cut-off for these calls is given here.

Experiments:
Solanum lycopersicum [1] = experiment: Phytotoxicity against Lycopersicon esculentum Will assessed as inhibition of shoot development at 0.5 mM relative to control; format: functional
How it was run: (§1)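 Seeds on filter paper in Petri dishes with 10^-2 M MES buffer, pH 6.0. Test concentrations 5×10^-4, 10^-4, 5×10^-5 and 10^-5 M, made by diluting DMSO solutions at 5 μL/mL buffer. Dishes sealed and kept at 25 °C in the dark: lettuce and tomato 5 days, onion 7 days. Plants frozen at -10 °C for 24 h before measurement. Root and shoot length recorded automatically and compared with buffer/DMSO control.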

Lactuca sativa [2] = experiment: Phytotoxicity against Lactuca sativa L. assessed as inhibition of shoot growth at 0.5 mM to 50 uM relative to control; format: functional, organism-based; how it was run: as §1
Allium cepa [3] = experiment: Phytotoxicity against Allium cepa assessed as inhibition of root growth at 0.5 mM relative to control; format: functional; how it was run: as §1
Lactuca sativa [4] = experiment: Phytotoxicity against Lactuca sativa L. assessed as inhibition of root growth at 0.5 mM to 50 uM relative to control; format: functional, organism-based; how it was run: as §1
Solanum lycopersicum [5] = experiment: Phytotoxicity against Lycopersicon esculentum Will assessed as inhibition of root growth at 0.5 mM to 50 uM relative to control; format: functional; how it was run: as §1
Triticum aestivum [6] = experiment: Growth inhibition of Triticum aestivum L. cv. Duro at 1 mM after 24 hrs by coleoptile assay; format: functional, organism-based
How it was run: (§2)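 Etiolated wheat coleoptile sections (apical 2 mm discarded, next 4 mm used; cut under green safelight), tested at 10^-3 to 10^-6 M from DMSO stock (max 0.1% DMSO final) in phosphate–citrate buffer pH 5.6 with 2% sucrose. Five sections per tube, three tubes per dilution, duplicated. Tubes rotated at 0.25 rpm, 24 h, 22 °C, dark. Lengths from digitized images. Reported as % difference from parallel control; Welch's test.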

Allium cepa [7] = experiment: Phytotoxicity against Allium cepa assessed as inhibition of shoot growth at 0.5 mM relative to control; format: functional; how it was run: as §1
Triticum aestivum [8] = experiment: Growth stimulation of Triticum aestivum L. cv. Duro at <1 mM after 24 hrs by coleoptile assay; format: functional, organism-based; how it was run: as §2
Triticum aestivum [9] = experiment: Growth inhibition of Triticum aestivum L. cv. Duro after 24 hrs by coleoptile assay; format: functional, organism-based; how it was run: as §2
Triticum aestivum [10] = experiment: Growth inhibition of Triticum aestivum L. cv. Duro at 1 uM after 24 hrs by coleoptile assay; format: functional; how it was run: as §2

Question: Which inhibition at 500 µM (Solanum lycopersicum [1]) does the source give for `C=C1C(=O)O[C@H]2/C=C(/CO)C(=O)/C=C/[C@@](C)(O)C[C@@H](OC(=O)/C(C)=C\C)[C@@H]12` here?
Answer: 20%

Question: What about the Activity (Lactuca sativa [2]) of the same compound?
Answer: Active

Question: What about the inhibition at 500 µM (Allium cepa [3]) of the same compound?
Answer: 54%

Question: And the Activity (Lactuca sativa [4])?
Answer: Active

Question: `C=C1C(=O)O[C@H]2[C@H]1[C@H](OC(=O)/C(C)=C\C)C[C@]1(C)C=CC(=O)C(=C)[C@H]2O1` [HELIVYPOLIDE F] was tested. Which inhibition at 500 µM (Solanum lycopersicum [1]) did it give?
Answer: 20%

Question: What about the “inhibition (INH)” value (Solanum lycopersicum [5]) of the same compound?
Answer: 32%

Question: What about the Activity (Lactuca sativa [2]) of the same compound?
Answer: Active

Question: And the Activity (Triticum aestivum [6])?
Answer: Active

Question: What about the inhibition at 500 µM (Allium cepa [7]) of the same compound?
Answer: 20%

Question: What about the inhibition at 500 µM (Allium cepa [3]) of the same compound?
Answer: 54%

Question: And the Activity (Lactuca sativa [4])?
Answer: Active

Question: How did the Activity (Triticum aestivum [8]) turn out when `C=C1C(=O)O[C@H]2[C@H]1[C@H](OC(=O)/C(C)=C\C)C[C@@]1(C)[C@H](O)C[C@H](O)C(=C)[C@@H]21` was run?
Answer: Active

Question: How did the “inhibition (INH)” value (Triticum aestivum [9]) turn out when `C=C1C(=O)O[C@@H]2[C@H]3C(C)=C[C@H](O)[C@H]3[C@](C)(O)C[C@@H](OC(=O)/C(C)=C\C)[C@@H]12` [ANNUOLIDE H] was run?
Answer: 82%

Question: `C=C1C(=O)O[C@@H]2/C=C(/CO)[C@@]3(O)CC[C@@](C)(C[C@@H](OC(=O)/C(C)=C\C)[C@@H]12)O3` [NIVEUSIN B] was tested. Which inhibition at 500 µM (Solanum lycopersicum [1]) did it give?
Answer: 20%

Question: What about the inhibition at 1000 µM (Triticum aestivum [6]) of the same compound?
Answer: 92%

Question: How did the inhibition at 1 µM (Triticum aestivum [10]) turn out when `C=C1C(=O)O[C@@H]2[C@H]3C(CO)=CC[C@H]3C(=C)CC[C@@H]12` [ANNUOLIDE A] was run?
Answer: 35%

Question: And the IC50 (Triticum aestivum [9]; Triticum aestivum, 24 h)?
Answer: 370 µM

Question: What about the inhibition at 1000 µM (Triticum aestivum [6]) of the same compound?
Answer: 90%

Question: What does the source list for `C=C1C(=O)O[C@@H]2[C@H]3C(C)=CC[C@H]3[C@](C)(O)C[C@@H](OC(=O)/C(C)=C\C)[C@@H]12`?
Answer: IC50 (Triticum aestivum [6]): 150 µM; inhibition at 1000 µM (Triticum aestivum [6]): 98%
